Results from ChEMBL document CHEMBL4145571, “Ajmaline, Oxindole, and Cytotoxic Macroline-Akuammiline Bisindole Alkaloids from Alstonia penangiana” (J Nat Prod, 2018).

What was measured:
LNCaP = experiment: Growth inhibition of human LNCAP cells after 72 hrs by MTT assay; assay type: functional, cell-based
In short: (§1)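 Values are mean ± SD from three independent experiments. For the KB/VJ300 line with vincristine, 0.1 μM vincristine was added alongside the test compound. The remaining method details come from earlier published procedures.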

MDA-MB-231 = experiment: Growth inhibition of human MDA-MB-231 cells after 72 hrs by MTT assay; assay type: functional, cell-based; settings: MDA-MB-231, 72 h; in short: as §1
[1] = Growth inhibition of human KB/S cells after 72 hrs by MTT assay; assay type: functional; in short: as §1
MCF7 = experiment: Growth inhibition of human MCF7 cells after 72 hrs by MTT assay; assay type: functional, cell-based; settings: MCF7, 72 h; in short: as §1
HCT-116 = experiment: Growth inhibition of human HCT116 cells after 72 hrs by MTT assay; assay type: functional, cell-based; settings: HCT-116, 72 h; in short: as §1
PC-3 = experiment: Growth inhibition of human PC3 cells after 72 hrs by MTT assay; assay type: functional, cell-based; settings: PC-3, 72 h; in short: as §1
KB/VJ300 [2] = experiment: Growth inhibition of human KB/VJ300 cells after 72 hrs in presence of 0.1 uM of vincristine by MTT assay; assay type: functional; settings: KB/VJ300, 72 h; in short: as §1
A549 = experiment: Growth inhibition of human A549 cells after 72 hrs by MTT assay; assay type: functional, cell-based; settings: A549, 72 h; in short: as §1
KB/VJ300 [3] = experiment: Growth inhibition of human KB/VJ300 cells after 72 hrs by MTT assay; assay type: functional; settings: KB/VJ300, 72 h; in short: as §1
HT-29 = experiment: Growth inhibition of human HT-29 cells after 72 hrs by MTT assay; assay type: functional, cell-based; settings: HT-29, 72 h; in short: as §1

IC50 (LNCaP) [µM] | IC50 (MDA-MB-231) [µM] | IC50 (MCF7) [µM] | IC50 (HCT-116) [µM] | IC50 (PC-3) [µM] | IC50 (KB/VJ300 [2]) [µM] | IC50 (A549) [µM] | IC50 (KB/VJ300 [3]) [µM] | IC50 (HT-29) [µM] | SMILES | IC50 [1] [µM]
6.9 | 5.2 | 3.8 | 6.6 | > 10 | > 10 | 8.3 | > 10 | 0.7 | C/C=C1/CN2CC[C@@]34c5cc([C@@H](C)[C@H]6[C@@H]7C[C@H]8c9c(c%10ccccc%10n9C)C[C@@H]([C@@H]7CO[C@@H]6O)N8C)c(OC)cc5N(C)[C@H]3[C@@H]2C[C@H]1C4C(=O)OC (stereo partly drawn) | 2
 |  |  |  |  | 0.1 |  |  |  | COc1ccc(CCN(C)CCCC(C#N)(c2ccc(OC)c(OC)c2)C(C)C)cc1OC (stereo not drawn) [VERAPAMIL] | 
 |  |  |  |  |  |  | 3.9 |  | CC[C@]1(O)C[C@H]2CN(CCc3c([nH]c4ccccc34)[C@@](C(=O)OC)(c3cc4c(cc3OC)N(C=O)[C@H]3[C@@](O)(C(=O)OC)[C@H](OC(C)=O)[C@]5(CC)C=CCN6CC[C@]43[C@@H]65)C2)C1 [VINCRISTINE] | 0.0003
